ChEMBL document CHEMBL1124298, “Synthesis and antineoplastic activity of 5-aryl-2,3-dihydropyrrolo[2,1-b]thiazole-6,7-dimethanol 6,7-bis(isopropylcarbamates)” (J Med Chem, 1988)

Tests used:
HL-60 [1] = assay: Growth inhibitory activity against HL-60 human promyelocytic leukemia cell line relative to NSC-278214; type: functional
HL-60 [2] = assay: Concentration required to reduce cell number (HL-60 human promyelocytic leukemia cell line) on day 7 by 50%; type: functional, cell-based; conditions: HL-60, 168 h
In short: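 HL-60 cells were grown in RPMI 1640 with 10% heat-inactivated FBS at 37 °C in humidified 10% CO2, resuspended at 10⁵/mL, and given drug. Drug was dissolved in DMSO, with at most 0.2% DMSO in the culture. Cells were counted by Coulter counter on day 7. IC50 is the concentration that reduced cell number by 50%. Values are from three experiments.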

Compound | IC50 (HL-60 [2]) [nM] | Potency (HL-60 [1])
CC(C)NC(=O)OCc1c(COC(=O)NC(C)C)c(-c2ccc(Cl)c(Cl)c2)n2c1CCC2 | 1500 | 1
CC(C)NC(=O)OCc1ccccc1COC(=O)NC(C)C | > 300000 | <0.005
CC(C)NC(=O)OCc1c(COC(=O)NC(C)C)c(-c2ccc(F)cc2)n2c1SCC2 | 1600 | 0.94
CC(C)NC(=O)OCc1c(COC(=O)NC(C)C)c(-c2ccc(Cl)c(Cl)c2)n2c1SCC2 | 1900 | 0.79

Second part, led by results:

IC50 (HL-60 [2]) [nM] | Compound | Potency (HL-60 [1])
850 | CC(C)NC(=O)OCc1c(COC(=O)NC(C)C)c(-c2ccc(Cl)cc2)n2c1SCC2 | 1.76
1500 | CC(C)NC(=O)OCc1c(COC(=O)NC(C)C)c(-c2ccccc2)n2c1SCC2 | 1
